Results reported in the EternaBench riboswitch data.

Test system: MS2 coat protein
Assay: apparent Kd, MS2 coat protein; higher = weaker binding; RNA-MaP array; FMN 200 µM where present
In short: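 The apparent Kd is reported as the median of filtered per-cluster binding-curve fits. To get these curves, designs transcribed by stalled E. coli RNA polymerase on Illumina sequencing-chip clusters were titrated with SNAP-549-labelled MS2 coat protein from 0.7 or 1.5 nM, doubling to 3 µM. Titrations were run without and then with constant ligand in 100 mM Tris-HCl pH 7.5, 80 mM KCl, 4 mM MgCl2, BSA, DTT, yeast tRNA and Tween-20, and green signal was normalised to red-channel RNA signal and control-cluster median Fmax.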

[1] = designed as: ON switch for flavin mononucleotide, no ligand
[2] = ligand present: flavin mononucleotide, designed as: ON switch for flavin mononucleotide
[3] = designed as: OFF switch for flavin mononucleotide, no ligand
[4] = ligand present: flavin mononucleotide, designed as: OFF switch for flavin mononucleotide

Sequence | apparent Kd [1] | apparent Kd [2] | apparent Kd [3] | apparent Kd [4]
CGCGAACAGUUUUACAUGAGGAUCACCCAUGUGGACUCAUGGUAGGAUAUCGGGAAGGAGGAAACCGAGAAGGGCUGGUGAGCC | 312 nM | 256 nM |  | 
UUUAUGGGACAGAAGGGCAUUUACAUGAGGAUCACCCAUGUUCAUCAUUGCAGGAUAUGUAUUACAUGAGGAUCACCUAUGUUC | 170 nM | 82.5 nM |  | 
AUCAUCUCGUCAGGAUAUACGUCACUGCGUCAGCAGUGUGGUAAGAUCACAUGAGGAUCACCCAUGUAGAAGGGACGAGCUGAU |  |  | 14.4 nM | 226 nM
AAGUCAGCAGGAUAUGCGAUGGUGUGCUAGGUAGCUUGCCCACAUGAGGAUCACCCAUGUAGAAGGGCUGGCUA |  |  | 13.2 nM | 12.1 nM
GUGCCUUGGGAGAAGGUUACAUGCAAAGCAUUUAAAGGAUAUUCAUACCGGAAACGGACAUGAGGAUCACCCAUGUGGCACAAA | 870 nM | 145 nM |  | 
UGAGCAUGAGGAUAUACUUGGCGACCGUGAGGUCGAGGUUUACAUGAGGAUCACCCAUGUAGAAGGCAUGUUCU |  |  | 18.7 nM | 52.6 nM
GCAUUUUAUGCAGGAUAUUGACUUUGGAUUAAACAAGAAGGGCAUAACAUGAGGAUCACCCAUGUUAUAUAGGUAUAUAUGUUC |  |  | 7.45 nM | 9.62 nM
UUUUUUUAAUAGAAGGAGGACUUCAUGAGGAUCACCCAUGUGUUAGUACUUAGGAUAUGUAAUAACAUGAGGAUCACCCAUGUC | 51.9 nM | 48.7 nM |  | 
GGAAGACAAAGUCUUCCAUUACGAACAUGAGGAUCACCCAUGUAGGAUAUGCUUCUCAAAGAGAAGCAGAAGGACAUGUGUCUU |  |  | 26.6 nM | 134 nM
GAAAAACAUGAGGAUCACCCAUGUAGAAAUAUGGGAGGAUAUACAAAGUCGAAAGACAAAGUAGAAGGCCUAAAAG | 146 nM | 26.9 nM |  | 
UUUUUUUUGUGAGGAUAUACAACAUGAGGAUCACCCAUGUCAUGUUCAACAUGAGGAUCACCCAUGUAGAAGGCGCUUUUUUUU |  |  | 281 nM | 247 nM
ACCUCGUACACAGGAUAUGAUUACUUGCAGCCUGCGUUGACAUGAGGAUCACCCAUGUGGACUGAUCAGAAGGGUGAACGGAAG |  | 112 nM |  | 
UUAUUUAGGUAGGAUAUCGAUAUCAAUCCCUAUCGAGAAGGGUCUACAUGAGGAUCACCCAUGUUAGCAUGUUU |  |  | 21.2 nM | 19.2 nM
GCGAUAACAUGAGGAUCACCCAUGUAUGUGGCGGGCCCUACGAGAAGGCCAUGUAACAAAUACAUGGAGGAUAUCGGAUGAGUU | 153 nM | 26.6 nM |  | 
GCCAGGCAUGUAGGAUAUCCAUUGCGUCGCGUUGGAGAAGGGCAACACACAUGAGGAUCACCCAUGUGGUCACCCAUGUAGUGU |  |  | 489 nM | 524 nM
UAAAUUUACAAGAAGGCUAACAUGAGGAUCACCCAUGUUGUACAUGGAUAUAGAGGAUAUUGCUAAUAAUUAUUUAUCAUAAUU |  |  | 24.2 nM | 19.5 nM
AGGUGGUGUGGAAAGGAUAUACGGUUGAGGACAUGAGGAUCACCCAUGUGGUAGAGGACGUGAGUGUAGAAGGUUCGGGAUUGGU | 74.9 nM | 52.1 nM |  | 
CAUGUCUGAGGAUAUCGUUAUUUGUACAUGAGGAUCACCCAUGUCCUAUUUAUUAUAUUUCGAGAAGGCAGUGUAU |  |  | 16.9 nM | 18.2 nM

Sequence | apparent Kd [1] | apparent Kd [2] | apparent Kd [3] | apparent Kd [4]
CGAUAACAUAGUUAUCCGUAACGGACAUGAGGAUCACCCAUGUAGGAUAUGUUACUAAACUAGUAACAGAAGGACAUGAGUCUU |  |  |  | 295 nM
GUAUAUCACUAAGGAUAUCUGUAAUUUGUUGAAACAUGAGGAUCACCCAUGUUCAUGAAUUUAUAGGAGAAGGUAGAGAUAUAC | 4.24 nM | 4.15 nM |  | 
GCCCGGGCAAACAUGAGGAUCACCCAUGUGUUAUACUUAAUAUAGGAUAUGUUUAUACUUUUUGGGCAGAAGGAUGGCCCGGGC | 35.1 nM | 32.4 nM |  | 
GCCAGUUAUGUAGGAUAUGCGAGGCGAGCCUGAGCAGAAGGACAUGAGGAUCACCCAUGUAUUGCGGUUUGAGUACUGAUCGCU |  |  | 38.1 nM | 215 nM
CCUAAGGACACAGGAUAUAGCGUCGUGGCUGGGCUCCAACGGCGAGCGGCGCUAGAAGGGUGACCACAUGAGGAUCACCCAUGU | 522 nM | 150 nM |  | 
GUGUACAGAGGAUAUACUCGAAUCUAGCGAAGCUAGGUUUGACAUGAGGAUCACCCAUGUAGAAGGCUGUACAC |  |  | 14.6 nM | 18.9 nM
GGUCGAAAGUAAGGAUAUGCCUAGGAAACCUAGGCAGAAGGUACAUGAGGAUCACCCAUGUUAACGCAAAGCGAAUAAACGACC |  |  | 18.6 nM | 27.4 nM
GGAUAGGACAGAGGAUAUACGUGCUAGAGAUACUAGCAAAAUGUCCUCACAUGAGGAUCACCCAUGUAGAAGGCUGUCCUAUCG |  |  | 7.96 nM | 156 nM
CUGAUGUGAGGAUAUGUGAUCUGCCUUCUAUAUAGAUGAUUACAGAAGGCACAUGAGGAUCACCCAUGUAGAUC |  |  | 74.7 nM | 62.6 nM
GUCGGAAACGACAAACGUAGCAUACGAGAAGGCUGAUCCACGACAUGAGGAUCACCCAUGUAGUUAGAGGAUAUUGGAUGCUAC | 54.7 nM | 11.3 nM |  | 
CCAUGCAUAGCGAUAUGAUCGAGAGAUCAUGUCGCUAAAUUUAGAAGGACAUGAGGAUCACCCAUGUAGGAUAUGGGAGCAUGG | 11.7 nM | 8.26 nM |  | 
GCCCAAUCCACUUCGGGCCCAGACAGAAGGGCACACGGUCUAAGUCACAUGAGGAUCACCCAUGUGCAGGAUAUGUCUCGACUC |  |  | 9.88 nM | 50.3 nM
UUUUAACAUGAGGAUCACCCAUGUGAGGAUAUCGAAAUUUAUAUUAAUAUUUUUAAAACGAGAAGGCACAUUUU |  |  | 61.3 nM | 84.8 nM
AUCAGCUCGUCAGGAUAUACGUAAUGGUAAGAUCACAUGAGGAUCACCCAUGUAGAAGGGACGAGCUGAUAAGCACGAAAGUGC |  |  | 192 nM | 676 nM
UCCUUGUCCUGAGGAUAUCCGCGGUUCCCAAAAGGAGAAGGCAGGACAUGAGGAUCACCCAUGUACCCAGAAAACGUGCAGAGC |  |  | 9.39 nM | 33.8 nM
AGAAACUACGAGAAGGACAUGAGGAUCACCCAUGUUUCCACUUAGUGGCAUGUAGGAUAUCGUAGUUUCAGGAUCGUGAGAUCA |  |  | 5.58 nM | 16.6 nM
UGAGCAUCAGGAUAUAUGUGGCGACCGUGAGGUCGAAGGUUACAUGAGGAUCACCCAUGUAGAAGGGAUGUUCU |  |  | 62.6 nM | 203 nM
CACAGGGAUUCAGGAUAUAUUAGCCGAGGCCGCGUAGAAGGGAAAUCCUGACAUGAGGAUCACCCAUGUUGACCCGCCUUCCAU | 52.8 nM | 62.5 nM |  | 
